According to ChEMBL document CHEMBL1124534, “Synthesis, mechanism of action, and biological evaluation of mitosenes” (1989):
In brackets after ≈: the same amount, converted by molar mass.

Assays:
A204 = assay: In vitro antitumor activity against A204 rhabdomyosarcoma tumor cell line was determined; type: functional; details: Homo sapiens, read-out: ID50 (the source's name)
Procedure, shortened: (§1)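 Cell growth inhibition in vitro measured by the PIT method, with mitomycin C as positive reference.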

L1210 = assay: In vitro antitumor activity against L1210 lymphocytic leukemia tumor cell line was determined; type: functional; details: Mus musculus, read-out: ID50 (the source's name)
Procedure, shortened: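 Inhibition of L1210 leukemia colony formation in vitro, with mitomycin C as positive reference.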

Mus musculus [1] = assay: Mean relative body weight change of treated / mean relative body weight change of control when compound (3 mg/kg/day) administered to inhibit growth of human tumor xenograft GXF 97 was reported at day 14 in nude mice; type: functional
Procedure, shortened: (§2)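 GXF 97 xenograft grown subcutaneously in nude mice for 24 days, then randomized; ip dosing began 1 day later, given on days 1-4, with 4-5 mice per group. Read-out is mean relative body weight change of treated divided by mean relative body weight change of controls, in %.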

Mus musculus [2] = assay: Body wieght treated/body weight untreated controls of compound (10 mg/Kg) was evaluated in vivo for antitumor activity against MAC 16 in female NMRI mice on day 12; type: functional
Mus musculus [3] = assay: Body wieght treated/body weight untreated controls of compound (10 mg/Kg) was evaluated in vivo for antitumor activity against MAC 16 in female NMRI mice on day 4; type: functional
Mus musculus [4] = assay: Percentage change in body weight [(day 6 - day 1)/ day 1] for antitumor activity against P388 Leukemia in CD2 mice at fractioned dose treatment of 2 mg/Kg; type: functional
Procedure, shortened: (§3)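 Mouse P388 leukemia model. Drugs were given intraperitoneally, either as a single injection or once daily for 9 consecutive days (fractioned schedule). Outcomes were median survival time in days, %T/C, and % body weight change.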

Mus musculus [5] = assay: Percentage change in body weight [(day 6 - day 1)/ day 1] for antitumor activity against P388 Leukemia in CD2 mice at fractioned dose treatment of 8 mg/Kg; type: functional; details: in the assay text read “single dose treatment” for “fractioned dose treatment”; procedure, shortened: as §3
Mus musculus [6] = assay: Percentage change in body weight [(day 6 - day 1)/ day 1] for antitumor activity against P388 Leukemia in CD2 mice at fractioned dose treatment of 12 mg/kg; type: functional; details: in the assay text read “single dose treatment” for “fractioned dose treatment”; procedure, shortened: as §3
Mus musculus [7] = assay: Mean relative body weight change of treated / mean relative body weight change of control when compound (3 mg/kg/day) administered to inhibit growth of human tumor xenograft GXF 97 was reported at day 28 in nude mice; type: functional; procedure, shortened: as §2
Mus musculus [8] = assay: Mean relative body weight change of treated / mean relative body weight change of control when compound (3 mg/kg/day) administered to inhibit growth of human tumor xenograft GXF 97 was reported at day 21 in nude mice; type: functional; procedure, shortened: as §2
Mus musculus [9] = assay: Median survival time in days for antitumor activity against P388 Leukemia in CD2 mice at fractioned dose treatment of 2 mg/kg; type: functional
Procedure, shortened: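 P388 leukemia-bearing mice were dosed intraperitoneally once daily for 9 consecutive days (fractioned schedule). The read-out was median survival time in days, reported alongside %T/C and % body weight change.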

Mus musculus [10] = assay: Percent inhibition of compound (10 mg/Kg) was evaluated in vivo for antitumor activity against MAC 13 in female NMRI mice on day 2; type: functional
Procedure, shortened: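 MAC 13 in female NMRI mice. Drugs were given in arachis oil BP by ip route on day 2 or day 29. % inhibition was derived from treated/untreated control tumor weight (volume); a negative value indicates stimulation.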

Mus musculus [11] = assay: Ability of intraperitoneally administered compound (3 mg/kg/day) to inhibit growth of human tumor xenograft GXF 97 was assessed on day 14 in nude mice; type: functional
Procedure, shortened: (§4)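 GXF 97 human gastric xenograft grown subcutaneously in nude mice for 24 days, then randomized; dosing began 1 day later as ip injections on days 1-4. Groups had 4-5 mice. Tumor length and width were measured. %T/C = median relative tumor size of treated / median relative tumor size of controls.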

Mus musculus [12] = assay: Ability of intraperitoneally administered compound (3 mg/kg/day) to inhibit growth of human tumor xenograft GXF 97 was assessed on day 21 in nude mice; type: functional; procedure, shortened: as §4
Mus musculus [13] = assay: Ability of intraperitoneally administered compound (3 mg/kg/day) to inhibit growth of human tumor xenograft GXF 97 was assessed on day 28 in nude mice; type: functional; procedure, shortened: as §4
Mus musculus [14] = assay: Percent T/C ([…]) for antitumor activity against P388 Leukemia in CD2 mice at fractioned dose treatment of 12 mg/kg; type: functional; details: in the assay text read “single dose” for “fractioned dose”; procedure, shortened: as §3
Mus musculus [15] = assay: Percent T/C ([…]) for antitumor activity against P388 Leukemia in CD2 mice at fractioned dose treatment of 2 mg/kg; type: functional; procedure, shortened: as §3
Mus musculus [16] = assay: Percent T/C ([…]) for antitumor activity against P388 Leukemia in CD2 mice at fractioned dose treatment of 8 mg/Kg; type: functional; details: in the assay text read “single dose” for “fractioned dose”; procedure, shortened: as §3
Mus musculus [17] = assay: Relative tumor size on day 28 was reported when compound (3 mg/kg/day) administered to inhibit growth of human tumor xenograft GXF 97 in nude mice; type: functional
Procedure, shortened: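 GXF 97 human gastric xenograft grown subcutaneously in nude mice for 24 days, then mice randomized; treatment began 1 day later. Fractioned ip injections on days 1-4, or single iv injection on day 1; 4-5 mice per group. Tumor size from length and width; relative tumor size (% of controls) read at day 28.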

Mus musculus [18] = assay: Compound (10 mg/Kg) was evaluated in vivo for antitumor activity against MAC 16 in female NMRI mice on day 12 and ratio of tumor weight of treated to that of control was determined; type: functional
Mus musculus [19] = assay: Compound (10 mg/Kg) was evaluated in vivo for antitumor activity against MAC 16 in female NMRI mice on day 4 and ratio of tumor weight of treated to that of control was determined; type: functional
WiDr = assay: In vitro antitumor activity against WiDr colon carcinoma tumor cell line was determined; type: functional; details: Homo sapiens, read-out: ID50 (the source's name); procedure, shortened: as §1
Mus musculus [20] = assay: Median survival time in days for antitumor activity against P388 Leukemia in CD2 mice at single dose treatment of 8 mg/Kg
Mus musculus [21] = assay: Median survival time in days for antitumor activity against P388 Leukemia in CD2 mice at single dose treatment of 12 mg/Kg
Mus musculus [22] = assay: Compound (10 mg/Kg) was evaluated in vivo for antitumor activity against MAC 13 in female NMRI mice on day 2 and ratio of tumor weight of treated to that of control was determined

`COC1=CC(=O)c2c(c(COC(C)=O)c3n2CCC3OC(C)=O)C1=O` (stereo not given) showed an IC50 (A204) of 0.008 µg/mL (≈ 0.023 µM), an IC50 (L1210) of 0.495 µg/mL (≈ 1.43 µM) and a BWC (Mus musculus [1]) of 89.6%. It also gave a BW (Mus musculus [2]) of 81%, a BW (Mus musculus [3]) of 105% and a BWC (Mus musculus [4]) of -20.9%. It also gave a BWC (Mus musculus [5]) of -2%, a BWC (Mus musculus [6]) of -1.8% and a BWC (Mus musculus [7]) of 87.1%. It also gave a BWC (Mus musculus [8]) of 86.5%, an MST (Mus musculus [9]) of 12 days and an I (Mus musculus [10]) of -52%. For the same molecule, the T/C (Mus musculus [11]) was 39.3%, the T/C (Mus musculus [12]) was 31.7% and the T/C (Mus musculus [13]) was 31.7%. The T/C (Mus musculus [14]) was 91%, the T/C (Mus musculus [15]) was 109% and the T/C (Mus musculus [16]) was 100%. For the same molecule, the “Relative TS” value (Mus musculus [17]) was 210.1%, the T/C (Mus musculus [18]) was 104% and the T/C (Mus musculus [19]) was 99%. For the same molecule, the IC50 (WiDr) was 0.037 µg/mL (≈ 0.107 µM), the MST (Mus musculus [20]) was 11 days and the MST (Mus musculus [21]) was 10 days. It also gave a T/C (Mus musculus [22]) of 152%.
